How the values were obtained:
NCI-H23 = assay: Growth inhibition of human NCI-H23 cells assessed as cell growth at 10^-8 M incubated for 48 hrs by sulforhodamine B assay; type: functional; details: NCI-H23, 48 h, read-out: Activity
[1] = Growth inhibition of human MOLT4 cells assessed as cell growth at 10^-5 M incubated for 48 hrs by sulforhodamine B assay; type: functional; details: MOLT-4, 48 h, read-out: Activity
[2] = Growth inhibition of human DU145 cells assessed as cell growth at 10^-8 M incubated for 48 hrs by sulforhodamine B assay; type: functional; details: DU-145, 48 h, read-out: Activity
Outline: (§1)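 Cells seeded at 5,000–40,000/well according to doubling time and preincubated 24 h at 37 °C, 5% CO2. Time-zero plates were TCA-fixed. DMSO concentrate was diluted in medium with 50 µg/ml gentamicin to give five concentrations (10-fold or ½ log steps), then exposed 48 h. Cells were TCA-fixed, stained with 0.4% SRB and read at 515 nm. Percent growth was taken against time-zero and control; GI50, TGI and LC50 derived.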

MCF7 = assay: Growth inhibition of human MCF7 cells assessed as cell growth at 10 uM incubated for 48 hrs by sulforhodamine B assay; type: functional; details: MCF7, 48 h, read-out: Activity
CCRF-CEM = assay: Growth inhibition of human CCRF-CEM cells incubated for 48 hrs by sulforhodamine B assay; type: functional
Outline: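 Leukemia line in the five-dose format: five concentrations from 10-fold or ½-log serial dilutions. Plated at 5,000–40,000 cells per well, preincubated 24 h, then compound added for 48 h at 37 °C, 5% CO₂. Sulforhodamine B absorbance read at 515 nm. Growth is computed against time-zero (Tz) and control (C) readings; GI₅₀ is where [(Ti−Tz)/(C−Tz)]×100 = 50.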

A498 = assay: Growth inhibition of human A498 cells assessed as cell growth at 10^-4 M incubated for 48 hrs by sulforhodamine B assay; type: functional; details: A498, 48 h, read-out: Activity
Outline: (§2)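 Five-dose assay: five concentrations from 10-fold or ½-log serial dilutions. Cells are plated at 5,000–40,000 per well according to doubling time, grown 24 h, then exposed 48 h at 37 °C, 5% CO₂. Fixed with cold 50% TCA (final addition) for 60 min at 4 °C and stained with 0.4% SRB in 1% acetic acid. Bound dye is solubilized in 10 mM Tris base and read at 515 nm. GI₅₀ is where [(Ti−Tz)/(C−Tz)]×100 = 50, with a time-zero plate as Tz.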

[3] = Growth inhibition of human HL-60(TB) cells assessed as cell growth at 10^-7 M incubated for 48 hrs by sulforhodamine B assay; type: functional; details: HL-60, 48 h, read-out: Activity
Outline: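 Cells plated at 5,000–40,000/well according to doubling time and preincubated 24 h at 37 °C, 5% CO₂, with time-zero plates TCA-fixed. Drugs were kept as DMSO concentrates at 400× the top concentration and diluted in medium with 50 µg/ml gentamicin. Five 10-fold or ½-log dilutions were run for 48 h, followed by SRB staining and A515. Percent growth = (Ti−Tz)/(C−Tz)×100, or (Ti−Tz)/Tz×100 when Ti<Tz.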

U-251 = assay: Growth inhibition of human U251 cells assessed as cell growth at 10^-5 M incubated for 48 hrs by sulforhodamine B assay; type: functional; details: U-251, 48 h, read-out: Activity
[4] = Growth inhibition of human Caki1 cells assessed as cell growth at 10^-7 M incubated for 48 hrs by sulforhodamine B assay; type: functional; details: CAKI-1, 48 h, read-out: Activity; outline: as §1
[5] = Growth inhibition of human OVCAR8 cells incubated for 48 hrs by sulforhodamine B assay; type: functional; details: OVCAR-8, 48 h
Outline: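 Cells were plated at 5,000–40,000 per well according to doubling time and preincubated 24 h at 37 °C in 5% CO2; time-zero plates were then TCA-fixed. Five concentrations (10-fold or ½-log dilutions, DMSO stock) were incubated 48 h. Cells were TCA-fixed, stained with 0.4% SRB and read at 515 nm. GI50 was taken where [(Ti−Tz)/(C−Tz)]×100 = 50.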

EKVX = assay: Growth inhibition of human EKVX cells assessed as cell growth at 10^-8 M incubated for 48 hrs by sulforhodamine B assay; type: functional; details: read-out: Activity; outline: as §1
Albumin = Albumin (Bos taurus, UniProt P02769); assay: Binding affinity to bovine serum albumin assessed as binding constant in emission spectra by Benesie-Hildebrand plot analysis; type: ADME; details: cattle, isolated protein
Outline: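 BSA, 10 µM, in 0.1 M phosphate buffer pH 7.4, titrated with compound (0–20 µM per the figure; diluted from 10⁻³ mol L⁻¹ DMSO stocks). Run at 300 K in a 1 cm quartz cell. UV spectra taken 200–800 nm after 5 min equilibration; fluorescence excited at 280 nm, emission 351 nm, slit 10 nm. K is the intercept/slope ratio of a linear fit of 1/(A₀−A) or 1/(F₀−F) vs 1/[compound].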

[6] = Growth inhibition of human UACC62 cells assessed as cell growth at 10^-7 M incubated for 48 hrs by sulforhodamine B assay; type: functional; details: UACC-62, 48 h, read-out: Activity
K562 = assay: Growth inhibition of human K562 cells assessed as cell growth at 10^-7 M incubated for 48 hrs by sulforhodamine B assay; type: functional; details: K562, 48 h, read-out: Activity
786-0 = assay: Growth inhibition of human 786-0 cells incubated for 48 hrs by sulforhodamine B assay; type: functional; details: 786-0, 48 h; outline: as §2
[7] = Growth inhibition of human SNB75 cells assessed as cell growth at 10^-4 M incubated for 48 hrs by sulforhodamine B assay; type: functional; details: SNB-75, 48 h, read-out: Activity
[8] = Growth inhibition of human CNS cancer cells incubated for 48 hrs by sulforhodamine B assay; type: functional; details: Cancer cell lines; for CC50: read-out: LC50 (the source's name); outline: as §2
[9] = Growth inhibition of human non-small cell lung cancer cells incubated for 48 hrs by sulforhodamine B assay; type: functional; details: Cancer cell lines; for CC50: read-out: LC50 (the source's name)
[10] = read-out: LC50 (the source's name)
[11] = read-out: pLC50 (the source's name) (converted)

Albumin, sequence (P02769 whole entry): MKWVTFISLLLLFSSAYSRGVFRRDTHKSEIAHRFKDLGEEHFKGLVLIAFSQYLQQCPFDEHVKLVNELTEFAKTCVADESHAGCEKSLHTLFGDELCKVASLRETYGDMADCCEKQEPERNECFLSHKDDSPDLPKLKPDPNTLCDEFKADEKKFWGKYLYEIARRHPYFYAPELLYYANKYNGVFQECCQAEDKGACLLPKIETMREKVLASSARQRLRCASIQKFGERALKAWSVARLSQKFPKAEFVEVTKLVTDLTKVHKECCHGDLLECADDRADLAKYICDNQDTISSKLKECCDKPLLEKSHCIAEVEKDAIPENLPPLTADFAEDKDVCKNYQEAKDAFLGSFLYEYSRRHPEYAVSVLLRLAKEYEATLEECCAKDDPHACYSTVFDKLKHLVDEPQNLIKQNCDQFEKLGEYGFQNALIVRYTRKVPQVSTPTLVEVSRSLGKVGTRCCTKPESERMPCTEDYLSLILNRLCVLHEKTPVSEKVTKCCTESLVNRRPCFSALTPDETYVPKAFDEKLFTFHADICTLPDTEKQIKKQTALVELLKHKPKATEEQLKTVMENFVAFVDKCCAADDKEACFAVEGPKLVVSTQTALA

Row | SMILES | growth at 0.01 µM (NCI-H23) [%] | growth at 10 µM [1] [%] | growth at 0.01 µM [2] [%] | growth at 10 µM (MCF7) [%] | GI50 (CCRF-CEM; read-out: GI50) [µM] | TGI (CCRF-CEM; read-out: TGI) [µM] | GI50 (CCRF-CEM; read-out: pGI50 (converted)) [µM] | TGI (CCRF-CEM; read-out: pTGI (converted)) [µM] | growth at 100 µM (A498) [%] | growth at 0.1 µM [3] [%] | growth at 0.1 µM [4] [%] | GI50 ([5]; read-out: GI50) [µM] | CC50 [5, 10] [µM] | TGI ([5]; read-out: TGI) [µM] | GI50 ([5]; read-out: pGI50 (converted)) [µM] | CC50 [5, 11] [µM] | TGI ([5]; read-out: pTGI (converted)) [µM] | growth at 0.01 µM (EKVX) [%] | K (Albumin) | growth at 0.1 µM [6] [%] | further results
1 | c1ccc(-c2nc(Nc3ccc(-c4nc5ccccc5[nH]4)cc3)nc(N3CCOCC3)n2)cc1 | 95 | -53 | 99 | -76.2 | 0.544 | 3.12 | 0.55 | 3.09 | -100 | 26 | 86 | 1.72 | 6.79 | 3.41 | 1.7 | 6.76 | 3.39 | 92 | 3.2 ×10⁴ /M | 97 | CC50 (CCRF-CEM; [10]): > 100 µM; CC50 (CCRF-CEM; [11]): > 100 µM; growth at 10 µM (U-251): -85%; growth at 0.1 µM (K562): 96%; GI50 (786-0; read-out: GI50): 0.257 µM; CC50 (786-0; [10]): 4.06 µM; TGI (786-0; read-out: TGI): 1.25 µM; GI50 (786-0; read-out: pGI50 (converted)): 0.257 µM; CC50 (786-0; [11]): 4.07 µM; TGI (786-0; read-out: pTGI (converted)): 1.26 µM; growth at 100 µM [7]: -90%; GI50 [8]: 1.41 µM; TGI [8]: 3.04 µM; CC50 [8]: 5.98 µM; GI50 [9]: 1.74 µM; TGI [9]: 3.67 µM; CC50 [9]: 14.2 µM
2 | Fc1ccc(-c2nc(Nc3ccc(-c4nc5ccccc5[nH]4)cc3)nc(N3CCOCC3)n2)cc1 | 94 | -23 | 101 | -44.3 | 3.11 | > 100 | 3.09 | > 100 | -96 | 79 | 97 | 3.26 | > 100 | 10.8 | 3.24 | > 100 | 10.7 | 93 | 7.9 ×10⁴ /M | 91 | CC50 (CCRF-CEM; [10]): > 100 µM; CC50 (CCRF-CEM; [11]): > 100 µM; growth at 10 µM (U-251): 5%; growth at 0.1 µM (K562): 101%; GI50 (786-0; read-out: GI50): 1.44 µM; CC50 (786-0; [10]): 7.24 µM; TGI (786-0; read-out: TGI): 3.23 µM; GI50 (786-0; read-out: pGI50 (converted)): 1.45 µM; CC50 (786-0; [11]): 7.24 µM; TGI (786-0; read-out: pTGI (converted)): 3.24 µM; growth at 100 µM [7]: -33%; GI50 [8]: 2.23 µM; TGI [8]: 11.8 µM; CC50 [8]: 8.47 µM; GI50 [9]: 2.68 µM; TGI [9]: 6.65 µM; CC50 [9]: 7.76 µM
3 | Clc1ccc(-c2nc(Nc3ccc(-c4nc5ccccc5[nH]4)cc3)nc(N3CCOCC3)n2)cc1 | 97 | -72 | 101 | -73.8 | 0.259 | 0.687 | 0.257 | 0.692 | -48 | 90 | 93 | 1.12 | 6.09 | 2.61 | 1.12 | 6.03 | 2.63 | 90 | 4.2 ×10⁷ /M | 93 | growth at 10 µM (U-251): -92%; growth at 0.1 µM (K562): 92%; GI50 (786-0; read-out: GI50): 0.177 µM; TGI (786-0; read-out: TGI): 0.348 µM; GI50 (786-0; read-out: pGI50 (converted)): 0.178 µM; TGI (786-0; read-out: pTGI (converted)): 0.347 µM; growth at 100 µM [7]: -26%; GI50 [8]: 0.77 µM; TGI [8]: 1.92 µM; CC50 [8]: > 100 µM; GI50 [9]: 1.15 µM; TGI [9]: 2.59 µM; CC50 [9]: 5.58 µM
4 | c1ccc2[nH]c(-c3ccc(Nc4nc(N5CCCCC5)nc(N5CCOCC5)n4)cc3)nc2c1 | 98 | -11 | 102 | 3.49 | 3.25 | > 100 | 3.24 | > 100 | -90 | 100 | 86 | 3.24 | > 100 | 14.3 | 3.24 | > 100 | 14.1 | 93 | 5.7 ×10⁴ /M | 96 | CC50 (CCRF-CEM; [10]): > 100 µM; CC50 (CCRF-CEM; [11]): > 100 µM; growth at 0.1 µM (K562): 107%; GI50 (786-0; read-out: GI50): 1.54 µM; CC50 (786-0; [10]): 6.68 µM; TGI (786-0; read-out: TGI): 3.21 µM; GI50 (786-0; read-out: pGI50 (converted)): 1.55 µM; CC50 (786-0; [11]): 6.61 µM; TGI (786-0; read-out: pTGI (converted)): 3.24 µM; growth at 100 µM [7]: -33%; GI50 [8]: 2.54 µM; TGI [8]: 23.2 µM; CC50 [8]: 46.6 µM; GI50 [9]: 2.85 µM; TGI [9]: 9.66 µM; CC50 [9]: 9.54 µM
